# Assay results gathered from unrelated publications.
SMILES,assay,system,conditions,measurement,value
COc1cc2c(c(OC)c1OC)-c1ccc(OC)c(=O)cc1[C@@H](NC(C)=O)CC2,,Caco-2,,efflux ratio,24.5
C[C@]12CC[C@H](n3ccnc3)CC1=CC[C@@H]1[C@@H]2CC[C@]2(C)C(n3cnc4ccccc43)=CC[C@@H]12.Cl,,"male CD-1 mouse, plasma","oral, 10 mg/kg",Tmax,800 min
CC(=C/C=C/C(C)=C/C(=O)O)/C=C1\CCCc2ccccc21,,"human, plasma","oral, 5 mg, single dose, fasted, healthy volunteers",Cmax,46.9 ng/mL
COc1ccc2[nH]cc(CCNc3nccc(Nc4cccc5c4ccn5C)n3)c2c1,,"mouse, plasma","intravenous, 9.5 mg/kg",Tmax,4.8 min
C[C@]12CC[C@H](O)CC1=CC[C@@H]1[C@@H]2CC[C@]2(C)C(n3cnc4ccccc43)=CC[C@@H]12.Cl,,"mouse, plasma","oral, 10 mg/kg",Tmax,25.2 min
N=c1c2c(-c3ccccc3)c(-c3ccccc3)n(Cc3ccccc3)c2ncn1[C@H]1CC[C@H](O)CC1,,Caco-2,"3 µM, 2 h, pH 7.4",efflux ratio,10
N#Cc1cc(NC(=O)[C@H]2c3ccccc3C(=O)N(CC(F)(F)F)[C@@H]2c2cccnc2)ccc1F,general toxicity,beagle dog,"oral, multiple doses",NOAEL,30 mg/kg
CC[C@H](C)[C@H](NC(=O)[C@H](CC(C)C)NC(=O)[C@H](Cc1c[nH]c2ccccc12)NC(=O)[C@H](CCC(N)=O)NC(=O)[C@@H](NC(=O)[C@H](Cc1ccccc1)NC(=O)[C@H](C)NC(=O)[C@H](CCCCNC(=O)COCCOCCNC(=O)COCCOCCNC(=O)CC[C@H](NC(=O)CCCCCCCCCCCCCCCCCCC(=O)O)C(=O)O)NC(=O)[C@H](CCC(N)=O)NC(=O)[C@H](C)NC(=O)[C@@H](NC(=O)[C@H](CCCCN)NC(=O)[C@H](CC(=O)O)NC(=O)[C@H](CC(C)C)NC(=O)C(C)(C)NC(=O)[C@@H](NC(=O)[C@H](CO)NC(=O)[C@H](Cc1ccc(O)cc1)NC(=O)[C@H](CC(=O)O)NC(=O)[C@H](CO)NC(=O)[C@@H](NC(=O)[C@H](Cc1ccccc1)NC(=O)[C@@H](NC(=O)CNC(=O)[C@H](CCC(=O)O)NC(=O)C(C)(C)NC(=O)[C@@H](N)Cc1ccc(O)cc1)[C@@H](C)O)[C@@H](C)O)[C@@H](C)CC)[C@@H](C)CC)C(C)C)C(=O)N[C@@H](C)C(=O)NCC(=O)NCC(=O)N1CCC[C@H]1C(=O)N[C@@H](CO)C(=O)N[C@@H](CO)C(=O)NCC(=O)N[C@@H](C)C(=O)N1CCC[C@H]1C(=O)N1CCC[C@H]1C(=O)N1CCC[C@H]1C(=O)N[C@@H](CO)C(N)=O,,"human, plasma","subcutaneous, 4.5 mg, multiple doses, healthy volunteers",Cmax,884 ng/mL
C/N=c1\nc(-c2ccccc2)n(-c2ccccc2)s1,,Caco-2,"20 µM, 95 min",efflux ratio,0.962
c1cc([C@H]2CC[C@]3(CC2)OO[C@]2(O3)C3CC4CC(C3)CC2C4)ccc1OCCN1CCOCC1,,"human, plasma","oral, 400 mg, patients",Cmax,732 ng/mL
N=C(N)NCCC[C@@H](NC(=O)[C@@H](N)Cc1ccccc1)C(=O)N[C@@H](Cc1ccccc1)C(=O)N[C@@H](CCCCN)C(N)=O,,"human, plasma","subcutaneous, 5 mg, multiple doses, once daily, patients",Cmax,212 ng/mL
Cc1ccccc1C(=O)NN=Cc1ccc(O)c(Br)c1,,"mouse, plasma","intraperitoneal, 0.8 mg/kg",Tmax,30 min
